Measured values reported in ChEMBL document CHEMBL1140051, “Discovery of novel Cdc25 phosphatase inhibitors with micromolar activity based on the structure-based virtual screening” (J Med Chem, 2008).

Tests used:
[1] = biological target: T1, M-phase inducer phosphatase 2 (Homo sapiens) (UniProt P30305); assay: Inhibition of Cdc25B (378-566) expressed in Escherichia coli at 50 uM
T1 sequence (whole entry): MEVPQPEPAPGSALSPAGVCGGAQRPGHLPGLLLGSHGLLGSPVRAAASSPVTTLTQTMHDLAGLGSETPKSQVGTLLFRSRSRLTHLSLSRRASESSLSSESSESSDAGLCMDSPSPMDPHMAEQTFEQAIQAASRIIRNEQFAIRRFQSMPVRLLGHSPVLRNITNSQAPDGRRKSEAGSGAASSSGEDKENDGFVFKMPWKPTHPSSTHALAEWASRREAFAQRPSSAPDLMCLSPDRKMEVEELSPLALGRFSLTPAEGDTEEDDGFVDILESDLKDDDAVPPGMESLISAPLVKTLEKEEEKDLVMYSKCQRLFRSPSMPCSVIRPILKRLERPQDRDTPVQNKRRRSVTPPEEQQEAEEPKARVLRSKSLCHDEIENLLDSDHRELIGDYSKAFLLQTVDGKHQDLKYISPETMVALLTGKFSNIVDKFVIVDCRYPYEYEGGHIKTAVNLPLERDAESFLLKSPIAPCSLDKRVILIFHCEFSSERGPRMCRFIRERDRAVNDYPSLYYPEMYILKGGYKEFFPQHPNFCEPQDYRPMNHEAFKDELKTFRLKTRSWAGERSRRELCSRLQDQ

[2] = biological target: T2, M-phase inducer phosphatase 1 (Homo sapiens, UniProt P30304); assay: Inhibition of Cdc25A (336-523) expressed in Escherichia coli
T2 sequence (P30304 whole entry): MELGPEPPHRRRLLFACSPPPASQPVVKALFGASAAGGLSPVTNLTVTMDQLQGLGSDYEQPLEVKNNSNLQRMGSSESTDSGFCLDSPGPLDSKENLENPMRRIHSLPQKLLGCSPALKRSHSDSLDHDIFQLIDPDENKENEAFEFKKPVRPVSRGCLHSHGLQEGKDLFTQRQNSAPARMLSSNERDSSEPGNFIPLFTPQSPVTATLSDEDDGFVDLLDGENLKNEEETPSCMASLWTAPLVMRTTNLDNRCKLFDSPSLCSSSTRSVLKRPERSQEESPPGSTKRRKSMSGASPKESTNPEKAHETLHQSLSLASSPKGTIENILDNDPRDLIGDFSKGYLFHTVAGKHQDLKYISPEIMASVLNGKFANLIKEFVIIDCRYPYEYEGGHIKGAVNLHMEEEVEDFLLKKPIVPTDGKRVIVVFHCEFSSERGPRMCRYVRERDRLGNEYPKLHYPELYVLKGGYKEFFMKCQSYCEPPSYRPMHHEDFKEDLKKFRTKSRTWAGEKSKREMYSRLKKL
Method in brief: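 Inhibitor added in DMSO. 20 min at room temperature, stopped with 1 mM orthovanadate (final). IC50 determined at least three times and averaged.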

[3] = Inhibition of Cdc25A R501A mutant
[4] = biological target: T3, M-phase inducer phosphatase 1 (Homo sapiens) (UniProt P30304); assay: Inhibition of Cdc25A (336-523) expressed in Escherichia coli at 50 uM
T3 sequence (whole entry): T2 sequence (P30304 whole entry)

[5] = biological target: T4, M-phase inducer phosphatase 2 (Homo sapiens, UniProt P30305); assay: Inhibition of Cdc25B (378-566) expressed in Escherichia coli
T4 sequence (P30305 whole entry): T1 sequence (whole entry)

[6] = Inhibition of Cdc25B R544K mutant
[7] = biological target: T2, M-phase inducer phosphatase 1; assay: Binding affinity to Cdc25A (336-523) expressed in Escherichia coli by steady-state kinetic assay
[8] = Inhibition of Cdc25A R501K mutant
[9] = Inhibition of Cdc25B R544A mutant

Structure (SMILES)	inhibition [1]	IC50 [2]	IC50 [3]	inhibition [4]	IC50 [5]	IC50 [6]	Ki [7]	IC50 [8]	IC50 [9]
COc1ccc(-n2nnc(SCC(=O)c3ccc(O)c(O)c3)n2)cc1	> 70%	4.07 µM	12.1 µM	> 70%	14.2 µM	17.4 µM	20.4 µM	6.09 µM	16 µM
Cc1ccc(/N=C2N=C(O)/C(=C/C=C/c3ccco3)S\2)cc1C	–	4.27 µM	–	–	5.44 µM	–	21.4 µM	–	–
Cc1ccc(NC2=NC(=O)/C(=C/C=C/c3ccco3)S2)cc1C	> 70%	–	–	> 70%	–	–	–	–	–
N#CC1=C(S)N(c2ccccc2)C(/C=C/c2ccc(-c3ccc(Cl)cc3)o2)NC1=O (configuration not stated)	> 70%	3.31 µM	–	> 70%	12.6 µM	–	29.2 µM	–	–
C=CCn1c(SCC(=O)c2ccc(O)c(O)c2)nnc1-c1cccc(Cl)c1	> 70%	3.28 µM	–	> 70%	4.67 µM	–	–	–	–
Cc1ccc(-c2nnc(SCC(=O)c3ccc(O)c(O)c3)n2-c2ccc(Cl)cc2)cc1	> 70%	–	–	> 70%	–	–	–	–	–
CC1=C(SCCO)C(=O)c2ccccc2C1=O	–	4.56 µM	–	–	23.6 µM	–	–	–	–
